Laboratory results reported in ChEMBL document CHEMBL1795275, “Substituted benzoxazinones as potent positive allosteric AMPA receptor modulators: part II” (Bioorg Med Chem Lett, 2011).
Active and inactive are the calls of the source. No cut-off for these calls is given here.

Tests used:
Rattus norvegicus [1] = species: Rattus norvegicus; assay: Positive allosteric modulation of AMPA receptor in rat embryonic hippocampal neurons assessed as concentration required to double glutamate-induced steady-state current by patch clamp electrophysiology assay; conditions: Hippocampus
Rattus norvegicus [2] = species: Rattus norvegicus; assay: Positive allosteric modulation of AMPA receptor in rat hippocampal slices assessed as increase of fEPSP-induced current amplitude at 10 uM; assay type: tissue-based; conditions: Hippocampus
How it was run: (§1)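 Field recordings in in vitro hippocampal slices. Result is the percent rise in fEPSP amplitude, measured at the stated compound concentration.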

Rattus norvegicus [3] = species: Rattus norvegicus; assay: Positive allosteric modulation of AMPA receptor in rat hippocampal slices assessed as increase of fEPSP-induced current amplitude at 3 uM; assay type: tissue-based; conditions: Hippocampus; how it was run: as §1
[4] = Displacement of [3H]-AMPAKINE from AMPA receptor in rat forebrain cell membranes; design: species or system Membrane
Rattus norvegicus [5] = species: Rattus norvegicus; assay: Ratio of compound to CX614 for AMPA receptor in rat embryonic hippocampal neurons assessed as concentration required to double glutamate-induced steady-state current; conditions: Hippocampus
Rattus norvegicus [6] = species: Rattus norvegicus; assay: Positive allosteric modulation of AMPA receptor in rat hippocampal slices assessed as increase of fEPSP-induced current amplitude at 30 uM; assay type: tissue-based; conditions: Hippocampus; how it was run: as §1
Rattus norvegicus [7] = species: Rattus norvegicus; assay: Positive allosteric modulation of AMPA receptor in rat hippocampal slices assessed as increase of fEPSP-induced current amplitude at 1 uM; assay type: tissue-based; conditions: Hippocampus; how it was run: as §1
Rattus norvegicus [8] = species: Rattus norvegicus; assay: Positive allosteric modulation of AMPA receptor in rat hippocampal slices assessed as increase of fEPSP-induced current amplitude at 0.3 uM; assay type: tissue-based; conditions: Hippocampus; how it was run: as §1

Row | Structure (SMILES) | CD (Rattus norvegicus [1]) | Activity (Rattus norvegicus [3]) | Ki [4] | also measured
1 | O=C1c2cc3c(cc2OCN1CCc1ccncc1)C(=O)N1CCCC1O3 (configuration not stated) | 0.24 µM | 3% | 43 µM | Activity (Rattus norvegicus [2]): 15%
2 | Cc1nccn1CCN1COc2cc3c(cc2C1=O)OC1CCCN1C3=O (configuration not stated) | 1.8 µM | – | 227 µM | –
3 | O=C1c2cc3c(cc2OCN1CCc1ccccc1Cl)C(=O)N1CCCC1O3 (configuration not stated) | 7.1 µM | – | – | –
4 | C[C@@H]1CN2C(=O)c3cc4c(cc3O[C@H]2O1)OCO4 | 200 µM | – | – | –
5 | O=C1c2cc3c(cc2OCN1CCc1cccc(C(F)(F)F)c1)C(=O)N1CCCC1O3 (configuration not stated) | 0.2 µM | – | 2.5 µM | Activity (Rattus norvegicus [6]): 1%
6 | N#Cc1ccnn1CCN1COc2cc3c(cc2C1=O)OC1CCCN1C3=O (configuration not stated) | 0.045 µM | 16% | 22 µM | –
7 | N#CCCN1COc2cc3c(cc2C1=O)OC1CCCN1C3=O (configuration not stated) | 0.6 µM | – | 11 µM | Activity (Rattus norvegicus [2]): 19%
8 | N#CCCCN1COc2cc3c(cc2C1=O)OC1CCCN1C3=O (configuration not stated) | 0.05 µM | 11% | 6.8 µM | –
9 | O=C1c2cc3c(cc2OCN1CCc1cccc(Br)c1)C(=O)N1CCCC1O3 (configuration not stated) | 1.6 µM | – | 150 µM | –
10 | O=C1c2cc3c(cc2OCN1CCc1cccc(F)c1)C(=O)N1CCCC1O3 (configuration not stated) | 0.011 µM | 16% | 0.5 µM | –
11 | N#Cc1cnn(CCN2COc3cc4c(cc3C2=O)OC2CCCN2C4=O)c1 (configuration not stated) | 0.04 µM | 29% | 1 µM | –
12 | O=C1c2cc3c(cc2OCN1CCc1ccsc1)C(=O)N1CCCC1O3 (configuration not stated) | 0.02 µM | 15% | 0.27 µM | –
13 | NC(=O)CCN1COc2cc3c(cc2C1=O)OC1CCCN1C3=O (configuration not stated) | 1.1 µM | – | 51 µM | Activity (Rattus norvegicus [6]): 6%
14 | N#Cc1ccn(CCN2COc3cc4c(cc3C2=O)OC2CCCN2C4=O)n1 (configuration not stated) | 0.1 µM | 10% | 18 µM | –
15 | O=C1c2cc3c(cc2OCN1c1ccccc1)C(=O)N1CCCC1O3 (configuration not stated) | inactive | – | – | –
16 | O=C1c2cc3c(cc2OCN1CCc1cccc([N+](=O)[O-])c1)C(=O)N1CCCC1O3 (configuration not stated) | 0.015 µM | 8% | 3.6 µM | –
17 | N#CCCCCN1COc2cc3c(cc2C1=O)OC1CCCN1C3=O (configuration not stated) | 0.11 µM | – | 4.5 µM | Activity (Rattus norvegicus [2]): 22%
18 | CSCCN1COc2cc3c(cc2C1=O)OC1CCCN1C3=O (configuration not stated) | 0.29 µM | 12% | 17 µM | –
19 | O=C1c2cc3c(cc2OCN1CCn1cnc([N+](=O)[O-])c1)C(=O)N1CCCC1O3 (configuration not stated) | 0.0007 µM | – | 0.06 µM | Activity (Rattus norvegicus [8]): 19%; Ratio (Rattus norvegicus [5]): 3000
20 | O=C1c2cc3c(cc2OCN1CCO)C(=O)N1CCCC1O3 (configuration not stated) | 1.3 µM | – | 33 µM | –
21 | N#Cc1cccc(CCN2COc3cc4c(cc3C2=O)OC2CCCN2C4=O)c1 (configuration not stated) | 0.027 µM | 16% | 3 µM | –

Row | Structure (SMILES) | CD (Rattus norvegicus [1]) | Activity (Rattus norvegicus [3]) | Ki [4] | also measured
22 | N#CSCCN1COc2cc3c(cc2C1=O)OC1CCCN1C3=O (configuration not stated) | 0.06 µM | 7% | 1 µM | –
23 | COCCN1COc2cc3c(cc2C1=O)OC1CCCN1C3=O (configuration not stated) | 1.2 µM | – | 41 µM | Activity (Rattus norvegicus [2]): 14%
24 | N#CNCCN1COc2cc3c(cc2C1=O)OC1CCCN1C3=O (configuration not stated) | 1.8 µM | – | 51 µM | Activity (Rattus norvegicus [2]): 2%
25 | O=C1c2cc3c(cc2OC2CCCN12)OCCO3 (configuration not stated) | 2.3 µM | – | – | –
26 | O=C1c2cc3c(cc2OCN1CCc1ccon1)C(=O)N1CCCC1O3 (configuration not stated) | 0.4 µM | 4% | 41 µM | –
27 | O=C1c2cc3c(cc2OCN1CCn1cnc([N+](=O)[O-])n1)C(=O)N1CCCC1O3 (configuration not stated) | 0.01 µM | 14% | 4.2 µM | –
28 | C[S+]([O-])CCN1COc2cc3c(cc2C1=O)OC1CCCN1C3=O (configuration not stated) | 0.11 µM | 14% | 13 µM | –
29 | O=C1c2cc3c(cc2OCN1CCn1cc([N+](=O)[O-])cn1)C(=O)N1CCCC1O3 (configuration not stated) | 0.0065 µM | – | 0.24 µM | Activity (Rattus norvegicus [7]): 29%
30 | O=C1c2cc3c(cc2OCN1Cc1ccccc1)C(=O)N1CCCC1O3 (configuration not stated) | 6 µM | – | – | –
31 | NC(=S)c1cccc(CCN2COc3cc4c(cc3C2=O)OC2CCCN2C4=O)c1 (configuration not stated) | 0.4 µM | – | – | Activity (Rattus norvegicus [2]): 5%
32 | O=C1c2cc3c(cc2OCN1CCc1cccnc1)C(=O)N1CCCC1O3 (configuration not stated) | 0.2 µM | 15% | 6.6 µM | –
33 | O=C1c2cc3c(cc2OCN1CCc1c[nH]cn1)C(=O)N1CCCC1O3 (configuration not stated) | 5.1 µM | – | 225 µM | –
34 | C[C@H]1CN2C(=O)c3cc4c(cc3O[C@@H]2O1)OCO4 | 2 µM | – | – | –
35 | CN(CCCN1COc2cc3c(cc2C1=O)OC1CCCN1C3=O)S(C)(=O)=O (configuration not stated) | 0.33 µM | – | 34 µM | Activity (Rattus norvegicus [2]): 9%
36 | O=C1c2cc3c(cc2OCN1CCc1ccccn1)C(=O)N1CCCC1O3 (configuration not stated) | 0.6 µM | – | 130 µM | Activity (Rattus norvegicus [6]): 15%
37 | N#CCN1COc2cc3c(cc2C1=O)OC1CCCN1C3=O (configuration not stated) | 0.5 µM | – | 17 µM | Activity (Rattus norvegicus [2]): 10%
38 | O=C1c2cc3c(cc2OCN1CCn1ccnc1)C(=O)N1CCCC1O3 (configuration not stated) | 0.05 µM | – | 6.6 µM | Activity (Rattus norvegicus [2]): 38%
39 | CCN1COc2cc3c(cc2C1=O)OC1CCCN1C3=O (configuration not stated) | 0.2 µM | – | 20 µM | Activity (Rattus norvegicus [2]): 17%
40 | COc1cccc(CCN2COc3cc4c(cc3C2=O)OC2CCCN2C4=O)c1 (configuration not stated) | 14 µM | – | 69 µM | –
41 | CN(CCN1COc2cc3c(cc2C1=O)OC1CCCN1C3=O)S(C)(=O)=O (configuration not stated) | 0.38 µM | – | 31 µM | Activity (Rattus norvegicus [2]): 8%

Continued, in another order:

Row | CD (Rattus norvegicus [1]) | Activity (Rattus norvegicus [3]) | Structure (SMILES) | Ki [4] | also measured
42 | 0.005 µM | 16% | O=C1c2cc3c(cc2OCN1CCc1cc(F)cc(F)c1)C(=O)N1CCCC1O3 (configuration not stated) | 0.3 µM | Ratio (Rattus norvegicus [5]): 460
43 | 0.02 µM | – | O=C1c2cc3c(cc2OCN1CCc1cccc(Cl)c1)C(=O)N1CCCC1O3 (configuration not stated) | 1.8 µM | Activity (Rattus norvegicus [6]): 7%
44 | 1.2 µM | – | O=C1c2cc3c(cc2OCN1CCc1ccc(F)cc1)C(=O)N1CCCC1O3 (configuration not stated) | – | Activity (Rattus norvegicus [6]): 6%
45 | 0.16 µM | – | O=C1c2cc3c(cc2OCN1CCn1ccnn1)C(=O)N1CCCC1O3 (configuration not stated) | 5.1 µM | Activity (Rattus norvegicus [7]): 8%
46 | 5.4 µM | – | O=C1c2cc3c(cc2OCN1CCc1ccccc1F)C(=O)N1CCCC1O3 (configuration not stated) | 36 µM | –
47 | 0.32 µM | 6% | CS(=O)(=O)CCN1COc2cc3c(cc2C1=O)OC1CCCN1C3=O (configuration not stated) | 20 µM | –
48 | 0.032 µM | – | O=C1c2cc3c(cc2OCN1CCc1cccs1)C(=O)N1CCCC1O3 (configuration not stated) | 2 µM | –
49 | 0.064 µM | 15% | O=C1c2cc3c(cc2OCN1CCn1cccn1)C(=O)N1CCCC1O3 (configuration not stated) | 5.1 µM | –
50 | 3 µM | – | O=C1c2cc3c(cc2OCN1CCc1cccc(OC(F)(F)F)c1)C(=O)N1CCCC1O3 (configuration not stated) | 13 µM | –
51 | 5 µM | – | NC(=O)c1cccc(CCN2COc3cc4c(cc3C2=O)OC2CCCN2C4=O)c1 (configuration not stated) | 620 µM | –
52 | 3.6 µM | – | O=C1c2cc3c(cc2OCN1CCCc1ccccc1)C(=O)N1CCCC1O3 (configuration not stated) | – | –
53 | 0.8 µM | 7% | O=C1c2cc3c(cc2OCN1CCn1nccn1)C(=O)N1CCCC1O3 (configuration not stated) | 62 µM | –
54 | 0.0037 µM | – | O=C1c2cc3c(cc2OCN1CCn1cc(Cl)cn1)C(=O)N1CCCC1O3 (configuration not stated) | 0.33 µM | Activity (Rattus norvegicus [7]): 23%
55 | 0.08 µM | 16% | [N-]=[N+]=NCCN1COc2cc3c(cc2C1=O)OC1CCCN1C3=O (configuration not stated) | 5.9 µM | –
56 | 0.063 µM | 31% | O=C1c2cc3c(cc2OCN1CCn1cncn1)C(=O)N1CCCC1O3 (configuration not stated) | 2.1 µM | –
57 | 0.02 µM | 32% | O=C1c2cc3c(cc2OCN1CCn1cc(Br)cn1)C(=O)N1CCCC1O3 (configuration not stated) | 2.5 µM | –
58 | 0.25 µM | 3% | O=C1c2cc3c(cc2OCN1CCc1ccccc1)C(=O)N1CCCC1O3 (configuration not stated) | 7.9 µM | Activity (Rattus norvegicus [6]): 19%
59 | 0.33 µM | 10% | CS(=O)(=O)NCCN1COc2cc3c(cc2C1=O)OC1CCCN1C3=O (configuration not stated) | 8.4 µM | –
60 | > 40 µM | – | O=C1c2cc3c(cc2OCN1CCc1ccc(Cl)cc1)C(=O)N1CCCC1O3 (configuration not stated) | – | –
